Compounds with a hit are over-represented: about 0.94% of the library has one in this group of screens.
GC-A act: GC-A stimulated cGMP production enhancers – HEK293 GC-A cells, cGMP TR-FRET, EC30 ANP, primary screen | Atrial natriuretic peptide receptor 1 (Homo sapiens), P16066 | 0% at EC30 ANP, 100% saturating ANP | activation, % at 10 µM | 370,000 compounds, 0.14% hits | AID 1671463, 2021; in the data active means activation above about 40%
GalR3 antagonist: GalR3 antagonists in HEK293 cells, primary screen, cell-based, fluorescence readout | Galanin receptor type 3 (Homo sapiens), O60755 | inhibition, % at 3 µM | HEK293 GalR3-CNG cAMP membrane potential fluorescence; galR3 body fused to GalR1 C-terminus | 360,000 compounds, 0.44% hits;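 active means inhibition above the screen-wide average plus 3 SD, cut at about 13% in these data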;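 further: forskolin and galanin both at EC90 stimulate the cells; cAMP rise reported by CNG channel membrane potential dye signal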
GC-B act: human GC-B receptor activators, primary screen, HEK293 GC-B cells, cGMP TR-FRET, EC30 CNP | Atrial natriuretic peptide receptor 2 (Homo sapiens), P20594 | 0% at EC30 CNP, 100% saturating CNP | activation, % at 10 µM | 370,000 compounds, 0.11% hits | AID 1920062, 2024;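 active means activation at 10 µM reaching about 35% in either raw or pattern-adjusted values, limit read from the data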
Arr AP2 block: inhibitors of beta-arrestin/AP2 binding, primary screen, biochemical, GPCR trafficking, flow cytometry; FITC-arrestin peptide / GST-AP2 beads; AP2 beta2 appendage carries R879A mutation; inhibition, % at 10 µM; 340,000 compounds, 0.31% hits; AID 504490, 2011;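 active means inhibition above a set limit, near 3 SD of compounds lacking own fluorescence, cut at about 54% in these data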
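system = GST-tagged AP2 beta2-adaptin appendage (R879A) on 4 µm glutathione beads | reagent = FITC-labelled arrestin peptide probe, 50 nM final | schedule = compound with beads 12 min RT, then probe 1 h RT | signal = HyperCyt-sampled flow cytometry, FL1 channel, ex 488/em 535 nm | read-out = percent response from loss of bead-bound FITC fluorescence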
GalR3 antag conf: GalR3 antagonist hit confirmation, cell-based, fluorescence, triplicate | AID 652245, 2013 | HEK293 GalR3 CNG cAMP biosensor, membrane potential fluorescence; galR3 fused to GalR1 carboxy tail; challenged with forskolin and galanin at EC90 | shares compounds with GalR3 antagonist | inhibition, % at 3 µM | 1,600 compounds, 59% hits;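 active means inhibition above the primary screen's cutoff, the mean inhibition of all screened compounds plus 3 SD, cut at about 13% in these data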
HEK-CNG parental: nonspecific cAMP agonists in parental HEK-CNG cells, counter-screen for GalR3 antagonist project, cell-based, fluorescence, high throughput | shares compounds with GalR3 antagonist | HEK293-CNG parental cells, cAMP membrane potential fluorescence; normalised: DMSO wells 0%, forskolin wells 100% | activation, % at 3 µM | 1,600 compounds, 10% hits | AID 652268, 2013; in the data active means activation above about 1.3%
Of the large screens only hits and unclear results are named; the others gave an inactive call (follow-up assays come after a bar, where shown).

C=CCN1[C@@H](C)[C@H](c2ccccc2)Oc2cccc(N3CCCC(C)C3)c2S1(=O)=O (some centres undefined)	none (no result: Arr AP2 block)
O=C(CSC1=NCCS1)N1CCN(c2ccc(Cl)cc2)CC1	GalR3 antagonist 45 | GalR3 antag conf 46 | HEK-CNG parental inactive
CC1CCN(C(=O)c2[nH]cnc2C(=O)N(C)CCO)CC1	none (no result: Arr AP2 block)
CCCCCCCCN1C(=O)N2Cc3cc(F)ccc3C2CS1(=O)=O (centres undefined)	none (no result: GalR3 antagonist, Arr AP2 block)
CN(C)S(=O)(=O)c1ccc(C(=O)Nc2nc(-c3cc4ccccc4o3)cs2)cc1	GalR3 antagonist 93.2 | GalR3 antag conf 102.7 | HEK-CNG parental inactive
O=C(Nc1ccc(S(=O)(=O)N2CCCCC2)cc1)c1ccc(CN2CCc3ccccc3C2)cc1	GalR3 antagonist 105.9 | GalR3 antag conf 105.1 | HEK-CNG parental inactive
CC1(C)OC(=O)C2=C(CC(CCc3ccccc3)OC2c2ccc(Cl)c(Cl)c2)O1 (centres undefined)	none (no result: Arr AP2 block)
NC(=O)CSc1nnc(Cn2cnc3ccccc32)o1	none
COc1cc2c(cc1OC)-c1cc(Nc3ccccc3)nc(=O)n1CC2	GalR3 antagonist 44 | GalR3 antag conf 57 | HEK-CNG parental inactive
COc1cc(CNCC(O)c2ccccc2)ccc1OCc1ccc(Cl)nc1 (centres undefined)	GalR3 antagonist 26 | GalR3 antag conf 43 | HEK-CNG parental 2.3
COC(=O)c1cc2c(c3c4ccccc4n(S(=O)(=O)c4ccc(C)cc4)c13)C(=O)N(C)C2	none (no result: Arr AP2 block)
Cc1ccc([C@@H]2[C@@H]3C(=O)N(c4ccccc4)C(=O)[C@@H]3[C@]3(C)C(=O)N(Cc4ccccn4)CC(=O)N23)o1	none
COc1cc2c(cc1OC)[C@H](C)N(C(=O)NCc1ccccc1)CC2	none
COc1ccc(NC(=O)COc2ccc(/C=N/O)cc2OC)cc1	none
COC(=O)[C@]12C[C@H](CC(=O)NCc3ccccc3)C(=O)N(Cc3ccc4c(c3)OCO4)C1=C[C@H](COCc1ccccc1)O[C@@H]2C	none (no result: Arr AP2 block)
CCn1c(C)c(C(C)=O)c(N2CCN(c3ccccc3)CC2)nc1=S	GalR3 antagonist 42 | GalR3 antag conf inactive | HEK-CNG parental inactive
c1ccc(-c2nc3ccccc3nc2-c2ccc(CN3CCC4(CC3)CNc3ccccc34)cc2)cc1	none (no result: Arr AP2 block)
N#Cc1cccc(NC(=O)OC2CC3CC2[C@H]2CCCCN2[C@H]3Cc2ccccc2)c1 (some centres undefined)	none (no result: GalR3 antagonist, Arr AP2 block)
CCOc1cccc(Nc2cc3n(c(=O)n2)CCc2cc(OC)c(OC)cc2-3)c1	GalR3 antagonist 16 | GalR3 antag conf 56 | HEK-CNG parental inactive
Cc1ccc(-n2c(=O)cc(N3CCN(C(=O)c4ccco4)CC3)[nH]c2=O)cc1	GalR3 antagonist 15.1 | GalR3 antag conf inactive | HEK-CNG parental inactive
COc1cc2c(cc1OC)-c1cc(Nc3ccc(C(=O)O)cc3)nc(=O)n1CC2	none
COc1cccc(CNC(=O)C2C3C=CC4(CN(Cc5ccccc5)C(=O)C24)O3)c1OC (centres undefined)	none (no result: GalR3 antagonist, Arr AP2 block)
CC(=O)N1CCC2(CC1)C(C#N)=C(N)Oc1n[nH]c(C(F)(F)F)c12	none (no result: GalR3 antagonist) | GalR3 antag conf inactive | HEK-CNG parental inactive
Cc1ccccc1C(=O)N[C@@H](Cc1cccnc1)C(=O)N1CCC[C@H]1C(=O)NCCc1ccccc1Cl	none (no result: Arr AP2 block)
O=C(CCCCl)Oc1ccc2cc(-c3ccc4ccccc4n3)c(=O)oc2c1	GalR3 antagonist 14.1 | GalR3 antag conf 12.9 | HEK-CNG parental inactive
Cc1ccccc1NC(=O)c1cc(S(=O)(=O)N2CCOCC2)ccc1F	GalR3 antagonist 13.7 | GalR3 antag conf inactive | HEK-CNG parental inactive
COc1cc2c(cc1OC)C(C(=O)Nc1ccc3c(c1)OCCO3)C1c3ccccc3CCN1C2=O (centres undefined)	none
COC(=O)C1=C(C)N(Cc2cccc(C(F)(F)F)c2)C(=NCc2ccc(OC)cc2)NC1c1cccc(C(F)(F)F)c1 (centres undefined)	none (no result: Arr AP2 block)
Cc1cc(C(=O)CSc2ncnc3ccccc23)c(C)n1C1CC1	none
CC1CCCN(S(=O)(=O)c2cc(C(=O)NCCc3ccc(S(N)(=O)=O)cc3)ccc2Cl)C1 (centres undefined)	GalR3 antagonist 75 | GalR3 antag conf 15 | HEK-CNG parental inactive
COc1cc2c(cc1OC)-c1cc(Nc3ccccc3Br)nc(=O)n1CC2	GalR3 antagonist 49 | GalR3 antag conf 61 | HEK-CNG parental inactive
CCOC(=O)CCN(c1ccccc1)S(=O)(=O)c1ccc(-c2ccc(=O)[nH]n2)s1	GalR3 antagonist 32.5 | GalR3 antag conf 57.4 | HEK-CNG parental inactive
CCOC(=O)C1=CCN(S(=O)(=O)c2ccccc2Br)C1c1ccc(Cl)cc1 (centres undefined)	none (no result: Arr AP2 block)
Cc1ccc(N(CC(=O)NCc2ccco2)C(=O)CCC(=O)Nc2nccs2)cc1	GalR3 antagonist 14 | GalR3 antag conf inactive | HEK-CNG parental inactive
O=c1c2c(n3cnnc3n1-c1ccccc1)-c1ccccc1CC21CCCC1	none
CCCC/C=C1/[C@@H](CC)N(Cc2ccc(OC)cc2OC)C2=N[C@H](c3ccccc3)CC(=O)N21	none (no result: GalR3 antagonist, Arr AP2 block)
CCCCN(Cc1cccs1)S(=O)(=O)c1ccc(-c2ccc(=O)[nH]n2)s1	GalR3 antagonist 21.8 | GalR3 antag conf 24.1 | HEK-CNG parental inactive
COc1ccc(CCNC(=O)c2cccnc2SC)cc1	GalR3 antagonist 12.8 | GalR3 antag conf 26.5 | HEK-CNG parental inactive
O=C(C(=O)N1CCN(c2ccc(F)cc2)CC1)N1CCCCC1	GalR3 antagonist 18.1 | GalR3 antag conf inactive | HEK-CNG parental inactive
CCc1nc2sc(C#N)c(N)c2c2c1CCCC2	GalR3 antagonist 42 | GalR3 antag conf 57 | HEK-CNG parental inactive
Cc1nc2scc(-c3ccccc3)c2c(=O)n1N=C1C=CC(=O)C=C1	GalR3 antagonist 15 (no result: Arr AP2 block) | GalR3 antag conf 24 | HEK-CNG parental inactive
COc1ccccc1OCC(=O)NCCC1=CCCCC1	none (no result: GalR3 antagonist) | GalR3 antag conf inactive | HEK-CNG parental inactive
Nc1c(Cl)cc(-c2csc(NC(CO)c3nc4ccccc4n3CCOCCO)n2)cc1Cl (centres undefined)	GalR3 antagonist 64.2 | GalR3 antag conf inactive | HEK-CNG parental inactive
Cc1cc(-n2c(C)cc(C(=O)CSc3ncnc4ccccc34)c2C)no1	GalR3 antagonist 91.1 | GalR3 antag conf inactive | HEK-CNG parental inactive
COc1ccc(CCC(=O)Nc2ccc(Cl)c(S(=O)(=O)N3CCCC3)c2)cc1	GalR3 antagonist 66 | GalR3 antag conf 112 | HEK-CNG parental inactive

Source: PubChem BioAssay (several laboratories)
